In general, pKi refers to −log10 of the Ki, conventionally taken in molar units. A low value points to a large Ki. In general, pEC50 refers to −log10 of the EC50, conventionally taken in molar units. A lower pEC50 goes with a large EC50. By pIC50 is commonly meant the IC50 on a negative log10 scale, so that one unit is a factor of ten. Low values mean a large IC50, high ones a small IC50. For orientation: Emax means the greatest response seen or fitted, relative to the assay's reference.

We go through three compounds from ChEMBL document CHEMBL4152271, “Polypharmacological profile of 1,2-dihydro-2-oxo-pyridine-3-carboxamides in the endocannabinoid system” (Eur J Med Chem, 2018).

Test [1] addresses T1, Cannabinoid receptor 2 (Homo sapiens, UniProt P34972). The experiment in a line: Displacement of [3H]-CP55940 from human CB2 receptor expressed in CHO cell membranes after 90 mins. Summed up: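 Membranes expressing hCB1 or hCB2 (stably transfected CHO) in 50 mM Tris-HCl, 2.5 mM EDTA, 5 mM MgCl₂, 0.5% fatty acid-free BSA, pH 7.4. Nonspecific binding with 10 µM […]. GF/B filtration, radioactivity counted, Ki derived. Mean ± SD, at least 3 experiments in triplicate.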
Background: In a radioligand displacement assay an active substance lowers the binding of a labelled ligand.

For test [2], the target named is T2, Cannabinoid receptor 1 (Homo sapiens, UniProt P21554). The experiment in a line: Agonist activity at CB1 receptor in human U251MG cells assessed as upregulation of MICA/B expression at 10 uM after 24 hrs by cytofluorimetric method. The test is classed as functional, cell-based. The gist of the method:
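U251MG glioma cells seeded at 2x10⁴ cells/cm², grown 24h, washed, then exposed to vehicle or compound in complete medium for 24 h. 2x10⁵ cells stained with PE anti-MICA/B or isotype control, 20 min at 4°C, fixed in 1% formaldehyde. Flow cytometry read-out as MFI, 3 independent experiments, mean ± SD, ANOVA with Bonferroni.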

Test [3] deals with T2, Cannabinoid receptor 1. The experiment in a line: Agonist activity at human CB1 receptor expressed in CHO cell membranes after 90 mins by [35S]GTPgammaS binding assay. The test is classed as functional, cell-based. On the technique in general: GTPγS resists hydrolysis and so accumulates on activated G proteins.
Test [4] has as its target T3, Monoacylglycerol lipase ABHD6 (Homo sapiens, UniProt Q9BV23).
T3 sequence (Q9BV23 whole entry): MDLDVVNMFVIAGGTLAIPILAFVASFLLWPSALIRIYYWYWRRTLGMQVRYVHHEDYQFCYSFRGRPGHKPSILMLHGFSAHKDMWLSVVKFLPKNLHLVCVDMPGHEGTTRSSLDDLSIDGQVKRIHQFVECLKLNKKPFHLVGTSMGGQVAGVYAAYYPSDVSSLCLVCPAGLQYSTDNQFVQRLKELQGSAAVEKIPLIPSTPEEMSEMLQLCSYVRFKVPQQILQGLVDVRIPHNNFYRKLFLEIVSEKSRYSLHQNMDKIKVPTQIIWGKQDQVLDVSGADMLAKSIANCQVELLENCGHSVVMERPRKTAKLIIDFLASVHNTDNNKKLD
Nature of the test: Inhibition of human ABHD6 expressed in HEK293 cells using 2-OG as substrate preincubated for 30 mins followed by substrate addition and measured after 5 mins by liquid scintillation spectroscopic method. The test is classed as cell-based. The gist of the method: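 Homogenate (40 µg) of HEK293 cells stably transfected with hABHD6 or hABHD12, compound preincubated 30 min at 37 °C in […], 0.1% BSA, pH 7.6. DMSO vehicle; WWL70 10 µM or THL 20 µM as positive controls. 10 µM 2-OG added for 5 min at 37 °C, stopped with CHCl₃:MeOH. Aqueous phase counted; no-enzyme blanks and non-transfected HEK293 hydrolysis subtracted.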

Test [5] has as its target T4, Fatty-acid amide hydrolase 1 (Homo sapiens, UniProt O00519).
T4 sequence (O00519 whole entry): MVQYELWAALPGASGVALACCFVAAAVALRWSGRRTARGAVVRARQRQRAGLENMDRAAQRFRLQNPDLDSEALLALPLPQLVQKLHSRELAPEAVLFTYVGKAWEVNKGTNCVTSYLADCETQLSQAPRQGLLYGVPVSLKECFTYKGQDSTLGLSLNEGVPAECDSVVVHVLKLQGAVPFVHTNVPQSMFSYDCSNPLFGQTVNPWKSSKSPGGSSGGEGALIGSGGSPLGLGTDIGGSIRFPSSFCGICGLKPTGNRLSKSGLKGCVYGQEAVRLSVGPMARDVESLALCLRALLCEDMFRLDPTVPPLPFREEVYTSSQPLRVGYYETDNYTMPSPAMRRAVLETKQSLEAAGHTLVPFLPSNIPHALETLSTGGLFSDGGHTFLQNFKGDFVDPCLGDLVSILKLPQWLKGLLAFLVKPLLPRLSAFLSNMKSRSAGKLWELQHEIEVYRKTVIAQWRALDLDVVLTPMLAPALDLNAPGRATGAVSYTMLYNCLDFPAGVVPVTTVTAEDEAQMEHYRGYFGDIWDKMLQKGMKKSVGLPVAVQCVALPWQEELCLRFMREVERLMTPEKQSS
The experiment in a line: Inhibition of FAAH in human U937 cells using AEA containing [ethanolamine-1-3H]AEA as substrate preincubated for 30 mins followed by substrate addition and measured after 15 mins by liquid scintillation spectroscopic method. The test is classed as cell-based. Summed up:
(§1)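 U937 cell homogenate (100 µg) in 10 mM Tris-HCl, 1 mM EDTA, pH 8, 0.1% fatty acid-free BSA. Compound at 10 µM screening concentration, 30 min at 37 °C. FAAH: 100 nM AEA with 1 nM [³H]AEA tracer. MAGL: 1 µM 2-OG with 1 nM tritiated tracer. Both 15 min at 37 °C, stopped with CHCl₃:MeOH (1:1), aqueous phase counted.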

The target of test [6] is T1, Cannabinoid receptor 2. The experiment in a line: Agonist activity at human CB2 receptor expressed in CHO cell membranes after 90 mins by [35S]GTPgammaS binding assay relative to control. It counts as functional. Summed up: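 Membranes (5 µg) of hCB2-expressing cells in 50 mM Tris-HCl, 3 mM MgCl₂, 0.2 mM EDTA, 100 mM NaCl, 0.5% fatty acid-free BSA, pH 7.4, with 10 µM GDP and 0.1 nM [³⁵S]GTPγS. Kept on ice, started by vehicle or compound, 90 min at 30 °C. Nonspecific binding with 10 µM GTPγS. Filtered on GF/B, radioactivity counted. At least three experiments in triplicate, mean ± SD.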

The next test relates to U-251. Nature of the test: Cytotoxicity against human U251MG cells assessed as decrease in cell viability at 0.6 to 40 uM after 48 hrs by MTT assay. It counts as functional, cell-based. Summed up:
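U251MG (EMEM, 10% FBS) or U937 (RPMI 1640, 10% FBS) cells plated at 4x10³/well for 24h, then exposed to compounds (0–40 µM) for 48 h at 37°C. MTT reduction, formazan read at 595 nm. Viability as % of untreated control. Five independent experiments in triplicate, mean ± SD, ANOVA with Bonferroni.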

The next test deals with T5, Monoglyceride lipase (Homo sapiens, UniProt Q99685).
T5 sequence (Q99685 whole entry): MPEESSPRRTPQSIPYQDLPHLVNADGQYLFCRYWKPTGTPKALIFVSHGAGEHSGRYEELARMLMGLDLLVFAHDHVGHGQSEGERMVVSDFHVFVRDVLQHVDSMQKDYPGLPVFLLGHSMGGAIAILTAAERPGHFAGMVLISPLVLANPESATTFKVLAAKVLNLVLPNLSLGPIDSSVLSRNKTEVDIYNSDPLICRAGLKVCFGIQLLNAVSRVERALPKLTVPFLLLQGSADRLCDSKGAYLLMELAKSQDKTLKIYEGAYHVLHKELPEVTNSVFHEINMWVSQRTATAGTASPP
The experiment in a line: Inhibition of MAGL in human U937 cells using 2-OG containing […] as substrate preincubated for 30 mins followed by substrate addition and measured after 15 mins by liquid scintillation spectroscopic method. It counts as cell-based. Summed up: as §1

The target in test [7] is T2, Cannabinoid receptor 1. The experiment in a line: Displacement of [3H]-CP55940 from human CB1 receptor expressed in CHO cell membranes after 90 mins.

Each structure is given as a SMILES string. pEC50, pIC50, pKi: −log10 of the molar value. Calls of active or inactive are those of the source. The calls are words filed in the database; no cut-off is given here. Bounds are passed on as bounds.

T1 sequence (P34972 whole entry): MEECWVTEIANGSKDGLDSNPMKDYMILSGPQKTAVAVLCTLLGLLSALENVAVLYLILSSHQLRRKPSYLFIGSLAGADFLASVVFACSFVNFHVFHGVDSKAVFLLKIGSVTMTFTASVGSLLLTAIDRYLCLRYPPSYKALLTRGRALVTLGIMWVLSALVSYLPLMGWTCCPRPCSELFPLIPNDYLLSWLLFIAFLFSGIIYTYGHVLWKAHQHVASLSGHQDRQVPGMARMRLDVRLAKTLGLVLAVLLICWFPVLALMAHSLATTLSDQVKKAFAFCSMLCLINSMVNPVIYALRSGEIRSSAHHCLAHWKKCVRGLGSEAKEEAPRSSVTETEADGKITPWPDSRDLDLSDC
T2 sequence (P21554 whole entry): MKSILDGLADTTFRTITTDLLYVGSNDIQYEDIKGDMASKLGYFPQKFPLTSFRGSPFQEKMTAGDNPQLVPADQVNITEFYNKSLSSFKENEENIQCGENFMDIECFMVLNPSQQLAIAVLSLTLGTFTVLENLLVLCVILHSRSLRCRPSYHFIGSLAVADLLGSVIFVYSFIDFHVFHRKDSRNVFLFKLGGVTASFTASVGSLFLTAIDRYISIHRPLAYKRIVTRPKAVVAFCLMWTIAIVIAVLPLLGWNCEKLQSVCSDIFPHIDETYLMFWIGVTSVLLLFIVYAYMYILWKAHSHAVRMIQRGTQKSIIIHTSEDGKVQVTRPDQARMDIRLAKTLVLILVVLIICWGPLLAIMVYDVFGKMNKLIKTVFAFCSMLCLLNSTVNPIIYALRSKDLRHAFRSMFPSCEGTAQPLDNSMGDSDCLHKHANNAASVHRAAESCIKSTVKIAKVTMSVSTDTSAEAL

Regarding `Cc1c(Br)cn(Cc2ccc(F)cc2)c(=O)c1C(=O)NC1CCCCCC1`, the pKi on Cannabinoid receptor 2 [1] was 8.46; at Cannabinoid receptor 1 [7], 8.64. Moreover, the outcome on Cannabinoid receptor 1 [2] was Active. This compound showed a pEC50 on Cannabinoid receptor 1 [3] of 8.85. Moreover, the pIC50 is under 5.00 in [4], 5.64 in [5] and under 5.00 against Monoglyceride lipase. On Cannabinoid receptor 2 [6], this compound gave a maximal response (Emax) of 134%. Further, the result in the test with U-251 was inactive.
`COc1ccc(-c2cn(Cc3ccc(F)cc3)c(=O)c(C(=O)NC3CCCCCC3)c2C)cc1`: the pKi is 8.10 at Cannabinoid receptor 2 [1] and 7.51 on Cannabinoid receptor 1 [7]. Besides, the outcome at Cannabinoid receptor 1 [2] was Active. At Cannabinoid receptor 1 [3], this compound gave a negative-log EC50 (pEC50) of 7.02. Also, the negative-log IC50 (pIC50) in [4] was under 5.00; in test [5] it was 5.89; at Monoglyceride lipase, under 5.00. The Emax on Cannabinoid receptor 2 [6] is 99%. Further, the result with U-251 was inactive.
For `Cc1c(Br)cnc(OCc2ccc(F)cc2)c1C(=O)NC1CCCCCC1`, the negative logarithm of the Ki (pKi) at Cannabinoid receptor 2 [1] is 6.22; on Cannabinoid receptor 1 [7] it was 6.95. Besides, the outcome on Cannabinoid receptor 1 [2] was Active. At Cannabinoid receptor 1 [3], this compound showed a pEC50 of 6.74. Also, the values for the negative logarithm of the IC50 (pIC50) (in [4]; in test [5]; on Monoglyceride lipase) were 6.28, under 5.00 and under 5.00, respectively. For the same compound, the Emax on Cannabinoid receptor 2 [6] turned out to be 125%. Further, the outcome in the test with U-251 was inactive.
